Results reported in ChEMBL document CHEMBL1151261, “Antineoplastic agents. 509: synthesis of fluorcombstatin phosphate and related 3-halostilbenes(1)” (J Nat Prod, 2005).
Converted amounts (≈) assume the structure as drawn.

How the values were obtained:
[1] = test system: P388; test: Cytotoxicity against mouse P388 cells after 48 hrs by Coulter particle counting; settings: P388, 48 h, read-out: ED50 (the source's name)
[2] = test system: KM-20L2; test: Cytotoxicity against human KM20L2 cells after 48 hrs by sulforhodamine B assay; assay type: functional; settings: KM-20L2, 48 h
How it was run: (§1)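 Human tumor lines exposed to compound for 48 h, then fixed with trichloroacetic acid and stained with sulforhodamine B (NCI standard protocol); optical density read on a microplate reader. GI50 is the concentration giving a 50% reduction in net protein increase, calculated from optical density data.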

[3] = test system: SF-268; test: Cytotoxicity against human SF268 cells after 48 hrs by sulforhodamine B assay; assay type: functional; settings: SF-268, 48 h
How it was run: as §1

[4] = test system: NCI-H460; test: Cytotoxicity against human NCI-H460 cells after 48 hrs by sulforhodamine B assay; assay type: functional; settings: NCI-H460, 48 h
How it was run: as §1

[5] = test system: DU-145; test: Cytotoxicity against human DU145 cells after 48 hrs by sulforhodamine B assay; assay type: functional; settings: DU-145, 48 h
How it was run: as §1

[6] = test system: BXPC-3; test: Cytotoxicity against human BxPC3 cells after 48 hrs by sulforhodamine B assay; assay type: functional; settings: BXPC-3, 48 h
How it was run: as §1

[7] = test system: MCF7; test: Cytotoxicity against human MCF7 cells after 48 hrs by sulforhodamine B assay; assay type: functional; settings: MCF7, 48 h
How it was run: as §1

Compound	EC50 [1]	GI50 [2]	GI50 [3]	GI50 [4]	GI50 [5]	GI50 [6]	GI50 [7]
COc1ccc(/C=C\c2cc(OC)c(OC)c(OC)c2)cc1OP(=O)([O-])[O-].[Na+].[Na+] [FOSBRETABULIN DISODIUM]	0.0004 µg/mL	0.034 µg/mL	0.036 µg/mL	0.029 µg/mL	–	–	–
C1COCCN1.C1COCCN1.COc1ccc(/C=C\c2cc(F)c(OC)c(OC)c2)cc1OP(=O)(O)O	0.015 µg/mL	> 1 µg/mL	0.0087 µg/mL	0.005 µg/mL	0.0046 µg/mL	0.73 µg/mL	0.0079 µg/mL
COc1ccc(/C=C\c2cc(O)c(OC)c(OC)c2)cc1O	0.26 µg/mL (≈ 0.86 µM)	1.2 µg/mL (≈ 3.97 µM)	0.0083 µg/mL (≈ 0.0275 µM)	0.19 µg/mL (≈ 0.628 µM)	0.0043 µg/mL (≈ 0.0142 µM)	2.3 µg/mL (≈ 7.61 µM)	0.49 µg/mL (≈ 1.62 µM)
COc1ccc(/C=C\c2cc(Br)c(OC)c(OC)c2)cc1OP(=O)([O-])[O-].[Rb+].[Rb+]	< 0.01 µg/mL	2.6 µg/mL	0.023 µg/mL	0.041 µg/mL	0.042 µg/mL	0.56 µg/mL	0.043 µg/mL
COc1ccc(/C=C\c2cc(Br)c(OC)c(OC)c2)cc1OP(=O)([O-])[O-].[Mg+2]	< 0.01 µg/mL	0.27 µg/mL	0.0053 µg/mL	0.0039 µg/mL	0.0045 µg/mL	0.074 µg/mL	0.0045 µg/mL
COc1ccc(/C=C\c2cc(OC)c(OC)c([N+](=O)[O-])c2)cc1[N+](=O)[O-]	> 10 µg/mL	0.27 µg/mL (≈ 0.749 µM)	0.59 µg/mL (≈ 1.64 µM)	0.24 µg/mL (≈ 0.666 µM)	0.34 µg/mL (≈ 0.944 µM)	0.39 µg/mL (≈ 1.08 µM)	0.37 µg/mL (≈ 1.03 µM)
COc1ccc(/C=C/c2cc(Cl)c(OC)c(OC)c2)cc1O	0.027 µg/mL (≈ 0.0842 µM)	1.4 µg/mL (≈ 4.36 µM)	0.048 µg/mL (≈ 0.15 µM)	0.034 µg/mL (≈ 0.106 µM)	0.038 µg/mL (≈ 0.118 µM)	0.59 µg/mL (≈ 1.84 µM)	0.041 µg/mL (≈ 0.128 µM)
COc1ccc(/C=C\c2cc(Br)c(OC)c(OC)c2)cc1OP(=O)([O-])[O-].[Ca+2]	0.288 µg/mL	0.37 µg/mL	0.0022 µg/mL	0.0068 µg/mL	0.0063 µg/mL	< 0.001 µg/mL	0.0022 µg/mL
COc1ccc(/C=C\c2cc(Br)c(OC)c(OC)c2)cc1OP(=O)([O-])[O-].[Li+].[Li+]	< 0.01 µg/mL	0.11 µg/mL	0.003 µg/mL	0.0026 µg/mL	0.0066 µg/mL	0.13 µg/mL	0.0039 µg/mL
COc1ccc(/C=C\c2cc(Br)c(OC)c(OC)c2)cc1OP(=O)([O-])[O-].[K+].[K+]	< 0.01 µg/mL	0.24 µg/mL	0.0032 µg/mL	0.0029 µg/mL	0.0028 µg/mL	0.2 µg/mL	0.0035 µg/mL
C1CCNCC1.C1CCNCC1.COc1ccc(/C=C\c2cc(F)c(OC)c(OC)c2)cc1OP(=O)(O)O	0.004 µg/mL	> 1 µg/mL	0.0075 µg/mL	0.022 µg/mL	0.011 µg/mL	0.39 µg/mL	0.011 µg/mL
COc1ccc(/C=C\c2cc(Br)c(OC)c(OC)c2)cc1OP(=O)([O-])[O-].[Na+].[Na+]	< 0.01 µg/mL	0.23 µg/mL	0.0034 µg/mL	0.0028 µg/mL	0.0046 µg/mL	0.093 µg/mL	0.0041 µg/mL
COc1ccc(/C=C\c2cc(O)c(OC)c(OC)c2)cc1[N+](=O)[O-]	0.402 µg/mL (≈ 1.21 µM)	1.8 µg/mL (≈ 5.43 µM)	0.62 µg/mL (≈ 1.87 µM)	0.31 µg/mL (≈ 0.936 µM)	0.39 µg/mL (≈ 1.18 µM)	2.5 µg/mL (≈ 7.55 µM)	0.49 µg/mL (≈ 1.48 µM)
COc1ccc(/C=C/c2cc(O)c(OC)c(OC)c2)cc1[N+](=O)[O-]	0.224 µg/mL (≈ 0.676 µM)	1.2 µg/mL (≈ 3.62 µM)	0.41 µg/mL (≈ 1.24 µM)	0.25 µg/mL (≈ 0.755 µM)	0.36 µg/mL (≈ 1.09 µM)	1.1 µg/mL (≈ 3.32 µM)	0.56 µg/mL (≈ 1.69 µM)
COc1ccc(/C=C/c2cc(OC)c(OC)c(O[Si](C)(C)C(C)(C)C)c2)cc1[N+](=O)[O-]	2.22 µg/mL (≈ 4.98 µM)	> 10 µg/mL	4.1 µg/mL (≈ 9.2 µM)	2.9 µg/mL (≈ 6.51 µM)	2.8 µg/mL (≈ 6.28 µM)	> 10 µg/mL	3.2 µg/mL (≈ 7.18 µM)
COc1ccc(/C=C\c2cc(OC)c(OC)c(OC)c2)c(O)c1O [COMBRETASTATIN A-1]	0.251 µg/mL (≈ 0.755 µM)	0.061 µg/mL (≈ 0.184 µM)	–	0.74 µg/mL (≈ 2.23 µM)	0.17 µg/mL (≈ 0.512 µM)	4.4 µg/mL (≈ 13.2 µM)	–
